Entries after “also recorded” stand apart in the source; their conditions may differ. Where two headings read alike, the source gives them in different places.
Key:
human CMBL [1] = target: T1, human CMBL (Homo sapiens, UniProt Q96DG6); assay: Hydrolysis of medoxomil prodrugs by recombinant CMBL; assay type: in vitro ADME; conditions: CMBL-transfected mammalian cell lysate, pH 7.4, 37 °C
T1 sequence (Q96DG6 1-245): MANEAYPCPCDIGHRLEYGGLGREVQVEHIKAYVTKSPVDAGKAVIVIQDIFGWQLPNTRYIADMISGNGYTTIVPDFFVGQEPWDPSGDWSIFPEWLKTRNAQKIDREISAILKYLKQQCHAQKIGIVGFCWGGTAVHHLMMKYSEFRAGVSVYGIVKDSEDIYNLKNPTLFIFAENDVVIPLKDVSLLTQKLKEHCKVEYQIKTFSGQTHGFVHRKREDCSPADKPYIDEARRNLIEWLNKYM

human CMBL [2] = target: T1, human CMBL; assay type: biochemical
[3] = system: OM-hydrolyzing activity in human intestinal cytosol; assay type: biochemical
[4] = system: OM-hydrolyzing activity in human liver cytosol; assay type: biochemical
human CMBL [5] = target: T1, human CMBL; assay: Hydrolysis of typical esterase substrates by recombinant CMBL; assay type: biochemical; conditions: substrate 1 mM, CMBL-transfected cell lysate 0.05 mg protein/ml
[6] = OM hydrolysis in human intestinal microsomes, kinetic analysis; assay type: in vitro ADME
Outline: (§1)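 Commercial human liver or intestinal subcellular fractions were incubated in 10 mM potassium phosphate (pH 7.4) at 37 °C with OM at 7.81–1000 μM. Protein was 0.05 mg/ml for liver and intestinal cytosols, 0.5 mg/ml for liver microsomes and 0.25 mg/ml for intestinal microsomes. Olmesartan was measured by C18 HPLC-UV at 254 nm, net of buffer-control hydrolysis. Km and Vmax came from nonlinear least-squares Michaelis–Menten fits of triplicates.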

[7] = Prodrug in portal or circulating blood of rats; assay type: in vivo; conditions: data not shown
[8] = OM hydrolysis in human intestinal cytosol, kinetic analysis; assay type: in vitro ADME
Outline: as §1

[9] = OM hydrolysis in human liver cytosol, kinetic analysis; assay type: in vitro ADME
Outline: as §1

human plasma PON1 = conditions: cited from earlier work
plasma albumin = conditions: cited from earlier work
[10] = OM hydrolysis in human liver microsomes, kinetic analysis; assay type: in vitro ADME
Outline: as §1

human CMBL [11] = target: T1, human CMBL; assay: Ulifloxacin formation from prulifloxacin by recombinant CMBL; assay type: in vitro ADME; conditions: HEPES pH 7.4, 37 °C, CMBL-transfected mammalian cell lysate
[12] = system: OM-hydrolyzing activity in human plasma; assay: Effect of esterase inhibitors on OM-hydrolyzing activity in human plasma; assay type: biochemical; conditions: OM 250 μM, 5 min
Outline: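 Human plasma, diluted to 2.5 mg protein/ml, incubated 5 min with OM substrate (250 μM) plus one esterase inhibitor: BNPP, DFP, PCMB, eserine or PMSF at 1000 μM, or EDTA at 500 μM. Olmesartan formed was quantified by reversed-phase C18 HPLC with UV at 254 nm. Activity was expressed as formation rate. Means of duplicate determinations.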

Cc1oc(=O)oc1COC(=O)[C@@H]1N2C(=O)[C@@H](NC(=O)[C@H](N)c3ccccc3)[C@H]2SC1(C)C [Lenampicillin]
Hydrolysis by recombinant CMBL (human CMBL [1]): readily hydrolyzed

CNC(=O)Oc1ccc2c(c1)[C@]1(C)CCN(C)[C@@H]1N2C [eserine]
Inhibition of OM-hydrolyzing activity (human CMBL [2]): no inhibition
Inhibition of OM-hydrolyzing activity [3]: not inhibited
Inhibition of OM-hydrolyzing activity [4]: not inhibited

O=S(=O)(F)Cc1ccccc1 [PMSF, Phenylmethylsulfonyl fluoride]
Inhibition of OM-hydrolyzing activity (human CMBL [2]): no inhibition
Inhibition of OM-hydrolyzing activity [3]: not inhibited
Inhibition of OM-hydrolyzing activity [4]: not inhibited

CC(=O)Oc1ccc([N+](=O)[O-])cc1 [p-nitrophenyl acetate]
Hydrolysis by recombinant CMBL (human CMBL [5]): does not hydrolyze

O=[N+]([O-])c1ccc(OP(=O)(O)Oc2ccc([N+](=O)[O-])cc2)cc1 [BNPP, Bis-p-nitrophenylphosphate]
Inhibition of OM-hydrolyzing activity (human CMBL [2]): ~50%
Inhibition of OM-hydrolyzing activity [3]: partially inhibited
Inhibition of OM-hydrolyzing activity [4]: partially inhibited

CC(=O)Oc1ccccc1 [phenyl acetate]
Hydrolysis by recombinant CMBL (human CMBL [5]): does not hydrolyze

CCCc1nc(C(C)(C)O)c(C(=O)OCc2oc(=O)oc2C)n1Cc1ccc(-c2ccccc2-c2nnn[nH]2)cc1 [Olmesartan medoxomil]
Vmax ([6]; Intestinal microsomes, mean ± S.E.): 6.76 ± 0.11 nmol/min/mg protein
Km ([6]; human, intestinal microsomes, pH 7.4): 236 ± 10 µM
Prodrug detected in portal or circulating blood [7]: no prodrug was detected
Vmax ([8]; Intestinal cytosol, mean ± S.E.): 45.1 ± 2.0 nmol/min/mg protein
Km ([8]; human, intestinal cytosol, pH 7.4): 193 ± 24 µM
Vmax ([9]; Liver cytosol, mean ± S.E.): 19.7 ± 0.8 nmol/min/mg protein
Km ([9]; human, liver cytosol, pH 7.4): 160 ± 19 µM
Hydrolysis by PON1 (human plasma PON1; listed as OM): capable of hydrolyzing; also recorded: hydrolyze
Hydrolysis by plasma albumin (plasma albumin): capable of hydrolyzing
Vmax ([10]; Liver microsomes, mean ± S.E.): 15.0 ± 0.3 nmol/min/mg protein
Km ([10]; human, liver microsomes, pH 7.4): 481 ± 23 µM

CC(=O)SCC[N+](C)(C)C.[I-] [acetylthiocholine iodide]
Hydrolysis by recombinant CMBL (human CMBL [5]): does not hydrolyze

Cc1oc(=O)oc1CN1CCN(c2cc3c(cc2F)c(=O)c(C(=O)O)c2n3C(C)S2)CC1 (centres unmarked) [prulifloxacin]
Enzymatic hydrolysis by recombinant human CMBL (human CMBL [11]): not enzymatically hydrolyzed; also recorded: not hydrolyzed at all
Hydrolysis by PON1 (human plasma PON1): hydrolyze

O=C(O)c1cc[c]([Hg][Cl])cc1 [PCMB, p-chloromercuribenzoate]
Inhibition of OM-hydrolyzing activity (human CMBL [2]): almost completely inhibited
Inhibition of OM-hydrolyzing activity [3]: strongly inhibited
Inhibition of OM-hydrolyzing activity [4]: strongly inhibited
Inhibition of OM-hydrolyzing activity ([12]; inhibitor 1000 μM): almost completely inhibited

O=C(O)CN(CCN(CC(=O)O)CC(=O)O)CC(=O)O [EDTA]
Inhibition of OM-hydrolyzing activity (human CMBL [2]): no inhibition
Inhibition of OM-hydrolyzing activity [3]: not inhibited
Inhibition of OM-hydrolyzing activity [4]: not inhibited
Inhibition of OM-hydrolyzing activity ([12]; inhibitor 500 μM): almost completely inhibited

Cc1oc(=O)oc1COC(=O)C1=C([C@H]2CCCO2)S[C@@H]2[C@@H]([C@@H](C)O)C(=O)N12 [Faropenem medoxomil]
Hydrolysis by recombinant CMBL (human CMBL [1]): readily hydrolyzed
